According to ChEMBL document CHEMBL1124951, “N-phenyl-2-pyridinecarbothioamides as gastric mucosal protectants” (J Med Chem, 1990):
Activity calls are given as the source filed them. The calls are words filed in the database; no cut-off is given here.

Tests used:
[1] = system: Rattus norvegicus; assay: Percent inhibition against ethanol-induced gastric lesions in male albino rat was determined at a dose of 25 mg/Kg; format: functional; conditions: Stomach
Method in brief: (§1)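 Charles River male albino rats (190-219 g), food withheld 18-24 h with water available. Drug or vehicle given orally 1 h before ethanol (1 mL per rat po). Rats killed by CO2 asphyxiation 1 h after ethanol. Lesions scored single blind by size (mm2) and number per size category. Percent inhibition taken against the vehicle group mean; ED50 with 95% confidence limits obtained by regression of dose-response data.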

[2] = system: Rattus norvegicus; assay: Percent inhibition against ethanol-induced gastric lesions in male albino rat was determined at a dose of 50 mg/Kg (po); format: functional; conditions: Stomach; method in brief: as §1
[3] = system: Rattus norvegicus; assay: Percent inhibition against ethanol-induced gastric lesions in male albino rat was determined at a dose of 10 mg/Kg; format: functional; conditions: Stomach; method in brief: as §1
[4] = system: Rattus norvegicus; assay: Percent inhibition against ethanol-induced gastric lesions in male albino rat was determined at a dose of 5 mg/Kg; format: functional; conditions: Stomach; method in brief: as §1
[5] = species: Rattus norvegicus; assay: Compound was evaluated for activity in acute lethality model; format: ADME, organism-based; conditions: in vivo
[6] = species: Rattus norvegicus; assay: Compound was evaluated for activity in stress-induced ulcers; format: functional
Method in brief: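 Rats dosed po with drug or vehicle 30 min before immobilization in restrainers at 4-5 °C for 3 h, then euthanized. Gastric ulcers graded by size and number, with percent inhibition taken against the control mean. ED50 with 95% confidence limits obtained by regression of dose-response data.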

[7] = system: Rattus norvegicus; assay: Compound was evaluated for activity against ethanol-induced gastric lesions mg/kg;NS=No significant activity at 25 mg/kg; format: functional, organism-based; design: dose 25 mg/kg; conditions: Stomach; method in brief: as §1
[8] = species: Rattus norvegicus; assay: Compound was evaluated for antisecretory action in the pylorus-ligated rat model (PLR); format: functional
Method in brief: (§2)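 Drug or vehicle given orally. After 1 h, rats anesthetized with methohexital (30 mg/kg ip) and the pylorus ligated through a midline incision. Killed by CO2 4 h after surgery. Gastric volume measured and acid titrated to pH 7.0 with 0.1 N NaOH. Total acid output (microequivalents per 4 h) = volume × acid concentration.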

[9] = species: Rattus norvegicus; assay: Effective dose against ethanol-induced gastric lesions in male albino rat when given perorally was determined; 3.0-10; format: functional; conditions: Stomach, po; method in brief: as §1
[10] = system: Rattus norvegicus; assay: Percent inhibition against ethanol-induced gastric lesions in male albino rat was determined at a dose of 100 mg/Kg (po); format: functional; conditions: Stomach; method in brief: as §1
[11] = system: Rattus norvegicus; assay: Percent inhibition against ethanol-induced gastric lesions in male albino rat was determined at a dose of 5 mg/Kg (po); format: functional; conditions: Stomach; method in brief: as §1
[12] = Compound was evaluated for lethal activity through acute lethality model when given perorally; format: ADME, organism-based; conditions: rat, in vivo, po
[13] = system: Rattus norvegicus; assay: Compound was evaluated for activity in stress-induced ulcer rat (po); format: functional
Method in brief: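 Rats dosed po with drug or vehicle 30 min before immobilization in restrainers at 4-5 °C for 3 h, then euthanized. Gastric ulcers graded by size and number, with percent inhibition taken against the control mean.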

[14] = species: Rattus norvegicus; assay: Effective dose against ethanol-induced gastric lesions in male albino rat when given perorally was determined; 0.2-4.7; format: functional; conditions: Stomach, po; method in brief: as §1
[15] = system: Rattus norvegicus; assay: Compound was evaluated for antisecretory action in the pylorus-ligated rat model (PLR) at 100 mg/kg (po); No significant activity at 100 mg/kg; format: functional, organism-based; method in brief: as §2
[16] = species: Rattus norvegicus; assay: Effective dose against ethanol-induced gastric lesions in male albino rat when given perorally was determined; 0.5-1.5; format: functional; conditions: Stomach, po; method in brief: as §1
[17] = species: Rattus norvegicus; assay: Compound was evaluated for activity in acute lethality model; NL=Not lethal; format: ADME, organism-based; conditions: in vivo
[18] = system: Rattus norvegicus; assay: Compound was evaluated for antisecretory action in the pylorus-ligated rat model (PLR) at 100 mg/kg;NS=No significant activity at 100 mg/kg; format: functional, organism-based; method in brief: as §2
[19] = species: Rattus norvegicus; assay: Compound was evaluated for activity against ethanol-induced gastric lesions; format: functional; conditions: Stomach; method in brief: as §1
[20] = species: Rattus norvegicus; assay: Effective dose against ethanol-induced gastric lesions in male albino rat when given perorally was determined; 1.2-5.9; format: functional; conditions: Stomach, po; method in brief: as §1
[21] = species: Rattus norvegicus; assay: Effective dose against ethanol-induced gastric lesions in male albino rat when given perorally was determined; 2.4-11; format: functional; conditions: Stomach, po; method in brief: as §1

SMILES: Fc1ccc(NC(=S)c2ccccn2)cc1Cl
- inhibition in vivo at 25 mg/kg [1]: 56%

SMILES: S=C(c1ccccn1)N1CCN(c2ccccc2)CC1
- inhibition in vivo at 50 mg/kg [2]: -6%

SMILES: CN(C(=S)c1ccccn1)c1cc(F)cc(F)c1
- inhibition in vivo at 25 mg/kg [1]: 40%

SMILES: O=C(O)c1cc(NC(=S)c2ccccn2)ccc1F
- inhibition in vivo at 10 mg/kg [3]: 42%

SMILES: Cc1ccc(NC(=S)c2ccccn2)cc1Cl
- inhibition in vivo at 25 mg/kg [1]: 22%

SMILES: S=C(c1ccccn1)N1CCOCC1
- inhibition in vivo at 50 mg/kg [2]: 44%

SMILES: N#CN/C(=N\c1ccccc1)c1ccccn1
- inhibition in vivo at 5 mg/kg [4]: 37%

SMILES: CNC(=C[N+](=O)[O-])NCCSCc1ccc(CN(C)C)o1 [RANITIDINE]
- LD50 [5]: Not Active
- ED50 [6]: 3.6 mg/kg
- ED50 [7]: inactive
- ED50 [8]: 2.4 mg/kg

SMILES: CCOC(=O)c1cc(NC(=S)c2ccccn2)ccc1F
- inhibition in vivo at 10 mg/kg [3]: 10%

SMILES: CN1CCN(Cc2cccc(NC(=S)c3ccccn3)c2)CC1
- inhibition in vivo at 10 mg/kg [3]: 10%

SMILES: COc1ccc(NC(=S)c2ccccn2)cc1Cl
- inhibition in vivo at 25 mg/kg [1]: 44%

SMILES: Cc1ccc(NC(=S)c2ccccn2)cc1F
- ED50 [9]: 5.4 mg/kg

SMILES: Fc1cc(F)cc(NC(=S)c2ccncc2)c1
- inhibition in vivo at 25 mg/kg [1]: 85%

SMILES: Fc1ccccc1/N=C(\S)c1ccccn1
- inhibition in vivo at 100 mg/kg [10]: 69%

SMILES: FC(F)(F)Oc1ccc(NC(=S)c2ccccn2)cc1
- inhibition in vivo at 5 mg/kg [4]: 35%

SMILES: S=C(Nc1ccc(OCc2ccccc2)cc1)c1ccccn1
- inhibition in vivo at 5 mg/kg [11]: 47%

SMILES: S=C(Nc1cc(Cl)cc(Cl)c1)c1ccccn1
- inhibition in vivo at 25 mg/kg [1]: 89%

SMILES: S=C(NCc1ccc2c(c1)OCO2)c1ccccn1
- inhibition in vivo at 50 mg/kg [2]: 11%

SMILES: COc1ccc(NC(=S)c2ccccn2)cc1OC
- inhibition in vivo at 5 mg/kg [11]: 0%

SMILES: C[S+]([O-])c1ccc(NC(=S)c2ccccn2)cc1 (centres undefined)
- inhibition in vivo at 5 mg/kg [4]: 54%

SMILES: S=C(Nc1ccccc1)c1ccccn1
- LD50 [12]: > 1000 mg/kg
- ED50 [13]: 10 mg/kg
- ED50 [14]: 1.1 mg/kg
- ED50 [15]: inactive

SMILES: N#Cc1cc(NC(=S)c2ccccn2)ccc1F
- inhibition in vivo at 10 mg/kg [3]: 29%

SMILES: Fc1ccc(NC(=S)c2ccccn2)cc1Cn1ccnc1
- ED50 [16]: 0.9 mg/kg

SMILES: O=S(=O)(OC[C@H]1O[C@@H](O[C@]2(COS(=O)(=O)[O][Al]([OH])[OH])O[C@H](OS(=O)(=O)[O][Al]([OH])[OH])[C@@H](OS(=O)(=O)[O][Al]([OH])[OH])[C@@H]2OS(=O)(=O)[O][Al]([OH])[OH])[C@H](OS(=O)(=O)[O][Al]([OH])[OH])[C@@H](OS(=O)(=O)[O][Al]([OH])[OH])[C@@H]1OS(=O)(=O)[O][Al]([OH])[OH])[O][Al]([OH])[OH].[OH][Al]([OH])[OH].[OH][Al]([OH])[OH].[OH][Al]([OH])[OH].[OH][Al]([OH])[OH].[OH][Al]([OH])[OH].[OH][Al]([OH])[OH].[OH][Al]([OH])[OH].[OH][Al]([OH])[OH]
- LD50 [17]: Not lethal
- ED50 [18]: inactive
- ED50 [19]: 60 mg/kg

SMILES: CN(C(=S)c1ccccn1)c1cccc(F)c1
- inhibition in vivo at 10 mg/kg [3]: 31%

SMILES: S=C(Nc1ccccn1)c1ccccn1
- ED50 [20]: 2.6 mg/kg

SMILES: O=C(Nc1cc(F)cc(F)c1)c1ccccn1
- inhibition in vivo at 25 mg/kg [1]: 11%

SMILES: Fc1cc(F)cc(NC(=S)c2cccnc2)c1
- inhibition in vivo at 25 mg/kg [1]: 55%

SMILES: S=C(c1ccccn1)N1CCCc2ccccc21
- inhibition in vivo at 10 mg/kg [3]: 17%

SMILES: S=C(Nc1ccccn1)c1cnccn1
- ED50 [21]: 5.2 mg/kg

SMILES: FC(F)(F)COc1cccc(NC(=S)c2ccccn2)c1
- inhibition in vivo at 10 mg/kg [3]: 7%

SMILES: S=C(Nc1cccc(CN2CCSCC2)c1)c1ccccn1
- inhibition in vivo at 10 mg/kg [3]: 32%

SMILES: O=C(Nc1cccc(F)c1)c1ccccn1
- inhibition in vivo at 10 mg/kg [3]: 24%

SMILES: CCN(C(=S)c1ccccn1)c1cc(F)cc(F)c1
- inhibition in vivo at 10 mg/kg [3]: 13%

SMILES: CSc1ccc(NC(=S)c2ccccn2)cc1
- inhibition in vivo at 5 mg/kg [11]: 31%

SMILES: S=C(Nc1cccc(CN2CCOCC2)c1)c1ccccn1
- inhibition in vivo at 10 mg/kg [3]: 64%
